Data taken from ChEMBL document CHEMBL1149170, “Khellinone derivatives as blockers of the voltage-gated potassium channel Kv1.3: synthesis and immunosuppressive activity” (J Med Chem, 2004).

Columns and labels:
[1] = target: T1, Potassium voltage-gated channel subfamily A member 3 (Homo sapiens, UniProt P22001); test: Dissociation constant for the blockage of voltage-gated potassium channel subunit Kv1.3 in human lymphocytes; assay type: cell-based
[2] = target: T1, Potassium voltage-gated channel subfamily A member 3; test: Dissociation constant for blockade of voltage-gated potassium channel subunit Kv1.3 in human lymphocytes; no effect when tested at 10 uM; assay type: cell-based
In short: (§1)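 Whole-cell patch clamp on cells stably expressing Kv1.3, holding potential −80 mV. Bath: Ringer (160 mM NaCl, 4.5 mM KCl, 2 mM CaCl2, 1 mM MgCl2, 10 mM HEPES, pH 7.4). Pipette: 134 mM KF, 2 mM MgCl2, 10 mM HEPES, 10 mM EGTA, pH 7.2. 500-ms pulses to 40 mV every 45 s. Single test concentration only.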

[3] = Selectivity for Kv1.3 over Kv1.1 voltage-gated potassium channel subunit
In short: (§2)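 Ringer bath, KF/EGTA pipette. Kv1.1, Kv1.2, Kv1.5, Kv1.7 and IKCa1 recorded in stably or transiently expressing cells. Kd from Hill fit to reduction in current area. Each compound 2–3 times at 3–5 concentrations.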

[4] = Selectivity for Kv1.3 over Kv1.2 voltage-gated potassium channel subunit; in short: as §2
Homo sapiens = species: Homo sapiens; test: Inhibition of anti-CD3 dependent human T cell proliferation; assay type: functional
In short: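 PBMCs from healthy volunteers, isolated on a density gradient, seeded at 2×10^5 cells/well in supplemented RPMI 1640. Compound preincubation 60 min, then anti-CD3 antibody 50 ng/mL for 48 h. [3H]thymidine added for the last 6 h; incorporation counted by scintillation. Normalized to maximal control incorporation. Triplicate.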

[5] = Selectivity for Kv1.3 voltage-gated K+ channel over IKCa1 [Ca2+] activated K+ channel; in short: as §2
[6] = Selectivity for Kv1.3 over Kv1.5 voltage-gated potassium channel subunit; in short: as §2
[7] = target: T1, Potassium voltage-gated channel subfamily A member 3; test: Dissociation constant for the blockade of voltage-gated potassium channel subunit Kv1.3 in human lymphocytes; no effect when tested at 1 uM; assay type: cell-based; in short: as §1
[8] = Selectivity for Kv1.3 over Kv1.7 voltage-gated potassium channel subunit; in short: as §2

T1 sequence (P22001 whole entry): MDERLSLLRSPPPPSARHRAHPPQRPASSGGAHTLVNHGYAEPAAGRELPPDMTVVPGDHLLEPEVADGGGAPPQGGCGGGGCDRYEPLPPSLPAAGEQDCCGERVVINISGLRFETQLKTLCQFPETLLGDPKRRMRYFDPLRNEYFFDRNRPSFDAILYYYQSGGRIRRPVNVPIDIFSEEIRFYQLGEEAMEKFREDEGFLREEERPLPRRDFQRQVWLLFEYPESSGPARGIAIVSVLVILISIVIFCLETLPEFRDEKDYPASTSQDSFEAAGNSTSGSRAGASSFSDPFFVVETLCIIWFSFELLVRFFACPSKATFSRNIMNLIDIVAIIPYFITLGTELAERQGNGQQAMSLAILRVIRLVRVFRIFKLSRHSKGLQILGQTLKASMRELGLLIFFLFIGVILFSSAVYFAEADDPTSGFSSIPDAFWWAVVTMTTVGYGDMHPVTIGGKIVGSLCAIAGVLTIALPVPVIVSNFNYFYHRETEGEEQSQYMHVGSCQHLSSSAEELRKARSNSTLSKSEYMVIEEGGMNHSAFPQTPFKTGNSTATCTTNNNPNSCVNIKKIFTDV

With `COc1c(C(C)=O)c(O)c(OC)c2occc12` the Kd [1] was 50000 nM.

Compound `COc1c(C(=O)/C=C/c2ccccc2)c(O)cc2occc12` has a Kd [1] of 17000 nM.

Compound `COc1c(C(C)=O)c(OCCCCCOc2c(C(C)=O)c(OC)c3ccoc3c2OC)c(OC)c2occc12` has a Kd [1] of 820 nM.

Compound `COc1c(C(=O)/C=C/c2ccc(C)cc2)c(O)c(OC)c2occc12` has a Kd [1] of 700 nM.

With `COc1c(C(C)=O)c(OCc2ccc(COc3c(C(C)=O)c(OC)c4ccoc4c3OC)c(C(=O)O)c2)c(OC)c2occc12` the Kd [1] was 5000 nM.

Work on `COc1c(C(C)=O)c(OCc2ccc(COc3c(C(C)=O)c(OC)c4ccoc4c3OC)cc2)c(OC)c2occc12` yielded a Kd [1] of 3100 nM.

`COc1c(C(C)O)c(OCc2ccc(COc3c(C(C)O)c(OC)c4occc4c3OC)cc2)c(OC)c2occc12` (stereo unspecified) gave a Kd [1] of 2000 nM.

For `COCCOCCOCCOCCOC(=O)c1cc(COc2c(C(C)=O)c(OC)c3ccoc3c2OC)ccc1COc1c(C(C)=O)c(OC)c2ccoc2c1OC`, the Kd [2] was “Not Active”.

`COc1c(C(C)=O)c(OCc2cccc(COc3c(C(C)=O)c(OC)c4ccoc4c3OC)c2)c(OC)c2occc12` gave a Kd [1] of 560 nM.

With `COc1c(C(C)=O)c(OCCCCCCOc2c(C(C)=O)c(OC)c3ccoc3c2OC)c(OC)c2occc12` the Kd [3] was 300 nM, the Kd [1] was 680 nM and the Kd [4] was 0.25 µM. For the same compound, the EC50 (Homo sapiens) was 800 nM.

With `Nc1ccncc1` [DALFAMPRIDINE] the Kd [3] was 290000 nM, the Kd [5] was 29 µM and the Kd [4] was 590 µM. The Kd [6] was 270 µM.

In the case of `COc1c(C(=O)/C=C/c2ccccc2)c(OCc2ccc(COc3c(C(=O)/C=C/c4ccccc4)c(OC)c4ccoc4c3OC)cc2)c(OC)c2occc12`, the Kd [7] is reported as “Not Active”.

`C=C1C[C@@]2(O)[C@@H]3CC[C@@]4(C)[C@@H]5C=CC(=O)OC[C@]5(C(C)OC(C)=O)[C@@H](OC(C)=O)[C@@H](OC(C)=O)[C@@H]4[C@@]3(C)[C@H](OC(C)=O)[C@H](OC(C)=O)[C@@]2(C)C2(C(=O)OC)O[C@H]12` (stereo partly specified) [CORREOLIDE] showed a Kd [1] of 100 nM and an EC50 (Homo sapiens) of 300 nM.

Compound `COc1c(/C(C)=N/N=C(\C)c2c(O)c(OC)c3occc3c2OC)c(O)c(OC)c2occc12` has a Kd [1] of 70000 nM.

With `COc1c(C(=O)/C=C/c2ccccc2)c(O)c(OC)c2occc12` the Kd [3] was 1200 nM, the Kd [5] was over 100 µM and the Kd [8] was 10 µM. For the same compound, the Kd [4] was over 50 µM, the Kd [6] was 5.1 µM and the EC50 (Homo sapiens) was 600 nM.

Work on `COc1c(C(C)=O)c(OCCOCCOc2c(C(C)=O)c(OC)c3ccoc3c2OC)c(OC)c2occc12` yielded a Kd [1] of 4000 nM.

`COc1c(C(C)=O)c(OCCCCCCCOc2c(C(C)=O)c(OC)c3ccoc3c2OC)c(OC)c2occc12` showed a Kd [1] of 3000 nM.

`COc1c(C(=O)CCc2ccccc2)c(O)c(OC)c2occc12` gave a Kd [1] of 600 nM.

For `COc1c(C(=O)/C=C/C=C/c2ccccc2)c(O)c(OC)c2occc12`, the Kd [7] was “Not Active”.

For `COc1c(C(=O)/C=C/c2cccc(O)c2)c(O)c(OC)c2occc12`, the Kd [3] was 1700 nM, the Kd [5] was over 100 µM and the Kd [8] was 50 µM. The Kd [4] was over 50 µM, the Kd [6] was 12 µM and the EC50 (Homo sapiens) was 1000 nM.

`COc1cccc(/C=C/C(=O)c2c(O)c(OC)c3occc3c2OC)c1` gave a Kd [3] of 2000 nM, a Kd [1] of 800 nM and a Kd [5] of over 100 µM. The Kd [8] was over 50 µM, the Kd [4] was over 50 µM and the Kd [6] was 20 µM. The EC50 (Homo sapiens) was 1000 nM.

For `COc1c(C(=O)/C=C/c2cccc(/C=C/C(=O)c3c(O)c(OC)c4occc4c3OC)c2)c(O)c(OC)c2occc12`, the Kd [2] was “Not Active”.

`COc1c(C(=O)/C=C/c2cc(Br)cs2)c(O)c(OC)c2occc12` showed a Kd [1] of 800 nM.

With `COc1c(C(C)=O)c(OCc2ccc(COc3cc4occc4c(OC)c3C(C)=O)cc2)cc2occc12` the Kd [1] was 1000 nM.

With `COc1c(C(C)=O)c(OCc2ccccc2)c(OC)c2occc12` the Kd [1] was 10000 nM.

Compound `COc1c(C(=O)/C=C/c2cccs2)c(O)c(OC)c2occc12` has a Kd [1] of 1000 nM.

For `COc1c(C(C)=O)c(OCc2cc(COc3c(C(C)=O)c(OC)c4ccoc4c3OC)cc(COc3c(C(C)=O)c(OC)c4ccoc4c3OC)c2)c(OC)c2occc12`, the Kd [2] was “Not Active”.

Compound `COc1c(C(C)=O)c(O)cc2occc12` has a Kd [1] of 100000 nM.
